Only some compounds are listed: those with a hit (about 4.5% of all), similar ones and a draw of the others.
TAAR1 ag – human TAAR1 agonism; Q96RJ0; CHO RD-HGA16 TAAR1, Fluo-8 calcium fluorescence; vehicle wells 0%, saturating PEA agonist 100%; activation, % at 3 µM; actives 0.99% (n = 360,000);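 active means activation above the mean activation of all test compounds in the run plus 3 SD, cut at about 38% in these data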
Target sequence (Q96RJ0 whole entry, looked up): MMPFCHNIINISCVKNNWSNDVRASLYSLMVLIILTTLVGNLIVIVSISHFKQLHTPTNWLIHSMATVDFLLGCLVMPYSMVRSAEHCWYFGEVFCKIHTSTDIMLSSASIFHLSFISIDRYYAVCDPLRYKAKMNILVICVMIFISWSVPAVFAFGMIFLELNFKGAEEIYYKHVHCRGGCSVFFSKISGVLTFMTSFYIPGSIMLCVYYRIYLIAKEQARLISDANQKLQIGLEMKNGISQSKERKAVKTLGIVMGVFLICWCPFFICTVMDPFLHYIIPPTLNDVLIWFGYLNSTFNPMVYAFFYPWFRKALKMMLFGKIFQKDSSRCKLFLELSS
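Signal – calcium-sensitive Fluo-8 signal, excitation 470-495, emission 515-575 nm · System – RD-HGA16 (CHO) cells co-expressing Gα16 and hTAAR1 · Incubation – 17-24 h seeding, 75 min 37 °C dye, 30 min RT · Compound dosing – 3 µM single concentration · Repeats – no replicates (n 1)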
CHO parental Ca – counter-screen for OX1R antagonists: effect in parental CHO cells; parental CHO-K1, ATP-induced calcium, Fluo-8 fluorescence; actives 0.63% (n = 330,000); AID 463079; inhibition, % at 5.6 µM;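 active means inhibition above that plate's mean sample inhibition plus 3 SD, cut at about 26% in these data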
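Material – parental CHO cells · Reagent – ATP stimulus · Compound – single nominal dose of 5.6 µM per compound · Detection – Fluo-8 fluorescence · Read-out basis – percent inhibition of calcium signal · Controls – ATP-challenged DMSO wells low, unchallenged DMSO wells high · Repeats – no replicates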
OX1R antag-1 – antagonists of human orexin 1 receptor (OX1R). inhibition, % at 6.6 µM. actives 1.8% (n = 330,000). AID 485270. O43613. OX1R-expressing cells, FRET antagonist read-out; in the data active means inhibition mostly above about 38%, no sharp cut-off; inactive means mostly below about 40%
OX1R antag-2 – blocks the human orexin 1 receptor. O43613. AID 434989. inhibition, % at 5 µM. CHO/OX1R cells, Fluo-8 calcium fluorescence, orexin A. actives 0.43% (n = 330,000);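 active means inhibition above its plate's threshold, mean inhibition of all tested compounds on the plate plus 3 SD, cut at about 37% in these data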
GPR7 antag – antagonists of human GPR7 (neuropeptides B/W receptor 1); GPR7-expressing cells, fluorescence antagonist assay; AID 1861; actives 1.1% (n = 290,000); inhibition, % at 4.4 µM; in the data active means inhibition above about 16%, passing the limit was not always enough;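 further: cells stimulated with the agonist NPW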
Target sequence (P48145 whole entry, looked up): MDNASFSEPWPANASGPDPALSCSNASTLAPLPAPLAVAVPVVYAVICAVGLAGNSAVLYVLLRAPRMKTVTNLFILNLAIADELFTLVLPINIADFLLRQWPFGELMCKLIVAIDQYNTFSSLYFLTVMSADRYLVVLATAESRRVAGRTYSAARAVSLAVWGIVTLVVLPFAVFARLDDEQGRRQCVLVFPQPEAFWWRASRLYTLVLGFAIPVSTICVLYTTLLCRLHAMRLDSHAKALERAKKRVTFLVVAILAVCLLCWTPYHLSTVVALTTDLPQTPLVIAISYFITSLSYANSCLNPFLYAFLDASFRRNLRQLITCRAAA
TAAR1 antagonist – human TAAR1 antagonism. Q96RJ0. CHO RD-HGA16 TAAR1, Fluo-8 calcium fluorescence, antagonist. inhibition, % at 3 µM. actives 1.5% (n = 360,000). AID 624466;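 active means inhibition above a per-plate cutoff, the mean inhibition of test compounds on that plate plus 3 SD, cut at about 49% in these data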
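Assay system: CHO-derived RD-HGA16 cells stably expressing human TAAR1 plus Gα16. Timing: 140 s kinetic read after compound, 140 s after agonist. Technique: kinetic Fluo-8 calcium fluorescence measurement. Measure: % inhibition of agonist calcium response.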
Numbers stand for hits; - = inactive; . = no result given.

SMILES | TAAR1 ag | CHO parental Ca | OX1R antag-1 | OX1R antag-2 | GPR7 antag | TAAR1 antagonist
COc1cc(-c2coc3c(C(=O)NCc4ccc(OC)c(OC)c4)cccc23)ccc1O | - | . | . | . | . | 65.7
N#Cc1ccccc1OCCCN1CCC(C(O)(c2ccccc2)c2ccccc2)CC1 | - | . | . | . | . | -
CC(C)(C)c1ccc(OCC(=O)N(c2ccccn2)C2CCCCC2)cc1 | - | 52 | - | - | - | -
Cc1cc(NC(=O)COC(=O)c2ccccc2Cl)no1 | - | - | - | - | . | -
CCOc1cc(S(=O)(=O)NCc2ccncc2)ccc1Cl | - | 38 | - | - | - | -
O=C(Nc1ccc(-n2nncc2-c2ccco2)cc1)c1cc2ccccc2oc1=O | . | 54.2 | - | - | - | .
Cn1c(=O)c2cc(NC(=S)NC3CCCCC3)ccc2n1-c1ccccc1 | - | . | . | . | . | -
COc1ccc(/C=C2/SC(=S)N(CCCC(=O)Nc3ccc(O)cc3)C2=O)cc1OC | - | - | 54 | - | - | -
COc1ccc(-c2cc3nc(-c4ccccc4)cc(N4CCN(C(=O)c5ccoc5)CC4)n3n2)cc1 | - | . | . | . | . | -
C=CCn1c(Sc2ncc([N+](=O)[O-])s2)n[nH]c1=O | - | - | 57 | - | - | -
CCN1/C(=C/C=C/C=C/c2sc3ccccc3[n+]2CC)Sc2ccccc21 | . | 61.1 | - | 51.8 | - | .
COc1ccc(NC(=O)CN(C)C(=O)c2cc(-c3cccs3)nn2-c2ccccc2)cc1 | - | - | - | - | . | 55
CCc1cccc(N(C(=O)c2csnn2)C(C(=O)NC2CCCCC2)c2ccncc2)c1 (stereo not drawn) | - | - | - | - | - | -
Cc1ccc(CSc2nnc(-c3ccc4c(c3)OCO4)o2)cc1 | - | - | - | - | - | -
C=CCc1ccc(OCCOc2ccc(/C=N/n3cnnc3)cc2OCC)c(OC)c1 | - | 67 | - | - | - | -
C=CC[C@@H](CC(=O)N(CCO)Cc1ccccc1)C(=O)N[C@H](COC(=O)[C@H](CC=C)CC(=O)OC(C)(C)C)Cc1c[nH]c2ccccc12 | - | - | - | - | . | -
CN(Cc1ccccc1)C(=O)c1ccc([N+](=O)[O-])o1 | - | - | 53.6 | - | - | -
COc1ccc(C(=O)CSc2nnc(Cn3cnc4ccccc43)o2)cc1 | - | 38.2 | - | - | - | -
COC(=O)C1=C(C)N(C)C(=NCc2ccc(C(F)(F)F)cc2)NC1c1cccc(F)c1 (stereo not drawn) | - | . | . | . | . | -
Cc1cc(C(=O)N/N=C/c2ccc(O)c([N+](=O)[O-])c2)n[nH]1 | - | - | 60 | - | - | -
C[C@@H]1NS(=O)(=O)[C@H]2C[C@@H]3C=C[C@]2(O3)[C@H]1OC(=O)Nc1ccc(C(F)(F)F)cc1[N+](=O)[O-] | - | - | - | - | . | -
CC[C@H](C)[C@H](NC(=O)c1ccccc1)C(=O)NC(CC(=O)O)c1ccc(F)cc1 (stereo partly drawn) | - | - | - | - | - | -
O=[N+]([O-])c1ccc(-c2ccc(S(=O)(=O)N3CCOCC3)cc2)cc1 | - | - | - | - | - | -
COc1cccc(NC(=O)COc2cccc(-n3cnnn3)c2)c1 | - | - | - | - | - | -
CC(C)COc1ccc(/C(=N/O)c2ccccc2)cc1 | - | 33 | - | - | - | -
SMILES | TAAR1 ag | CHO parental Ca | OX1R antag-1 | OX1R antag-2 | GPR7 antag | TAAR1 antagonist
CCOc1ccccc1OCC(=O)Nc1cccc(S(=O)(=O)N2CCCCCC2)c1 | - | - | - | - | . | 58
C=C(C)COc1ccc(-c2[nH]ncc2-c2ccc(OC)cc2)c(O)c1 | - | 42 | - | - | - | -
COc1cccc(NC(=O)CSc2nnc(-c3ccc(C)cc3)o2)c1 | 61 | - | - | - | - | 51
O=C(COc1ccc(S(=O)(=O)N2CCOCC2)cc1)Nc1ccc(Br)cc1 | - | - | - | - | . | -
C=CCN1[C@H](C)[C@H](c2ccccc2)Oc2cc(Br)ccc2S1(=O)=O | - | . | . | . | . | -
COC(=O)c1ccc(/C=N/NC(=O)c2ccccc2Cl)cc1 | - | - | - | - | - | -
COC(=O)c1cc2c(c3c4cc(F)ccc4n(S(=O)(=O)c4ccccc4)c13)C(=O)N(C)C2 | - | . | . | . | . | -
O=C(Nc1nc2ccc(F)cc2s1)C1CCN(S(=O)(=O)c2cc([N+](=O)[O-])ccc2Cl)CC1 | - | 67 | - | - | - | -
COC(=O)c1ccc(OCCOc2ccccc2)cc1 | - | - | - | - | - | -
CC(C)C(C(=O)Nc1ccncc1)c1ccc(Cl)cc1 (stereo not drawn) | 54 | - | - | - | - | -
COCCNC(=O)C1CCCN(C(=O)c2sc(-c3ccccc3)nc2C)CC1 (stereo not drawn) | - | . | . | . | . | -
CCCCNC(=O)CCC(=O)NNc1nc2ccccc2c2nc(C)nn12 | - | - | - | - | - | -
O=C(N/N=C/c1ccc2ncccc2c1)c1cccc([N+](=O)[O-])c1 | - | - | 72 | - | - | -
CN1CCCN(S(=O)(=O)c2cccc(C(F)(F)F)c2)c2nc3ccccc3nc21 | - | - | - | - | . | -
COc1ccc(Br)c(C(=O)NCC2CCCCC2)c1 | - | - | - | - | - | -
Cc1ccc(C)c(NC(=O)CN(C)C(=O)c2cc(C3CC3)nn2-c2ccccc2)c1 | - | - | - | - | . | -
COc1cccc(C(=O)Oc2cc3c4c(c2)C(C)=CC(C)(C)N4C(=O)C3=O)c1 | - | - | - | - | - | -
Cc1nc2ccc(NC(=O)c3ccc(Cl)c(S(=O)(=O)N(C)c4ccccc4)c3)cc2s1 | - | 41 | - | - | - | 51
O=C(/C=C/c1ccc([N+](=O)[O-])cc1)Nc1cccc(S(=O)(=O)NC2=NCCCCC2)c1 | - | - | - | - | . | 49
COC(=O)C(CCCCN1C(=O)C2C3C=CC(C3)C2C1=O)N1C(=O)C2C3C=CC(C3)C2C1=O (stereo not drawn) | - | - | - | - | - | -
COc1ccccc1-c1c(C(F)(F)F)oc2cc(OC(=O)c3ccc([N+](=O)[O-])cc3)ccc2c1=O | - | - | 72.5 | - | - | -
O=C1COc2ccc(C(=O)COC(=O)CCCOc3ccccc3)cc2N1 | - | . | . | . | . | -
O=C(CN1C(=O)NC2(CCCCC2)C1=O)Nc1ccc(Cl)cc1 | - | - | - | - | . | -
O=C(CSc1ccc(Cl)cc1)Nc1cccc(-c2nnc(-c3ccco3)o2)c1 | - | - | - | - | - | -
COC(=O)C1=C(C)NC(C)=C(C(=O)OC)C1C(=O)OCC(=O)N1CCCCC1C (stereo not drawn) | - | . | . | . | . | -
OC(c1ccc(-c2ccccc2)cc1)c1ncc(-c2ccccc2)[nH]1 (stereo not drawn) | - | . | . | . | . | -
Cc1ccc(Cn2c(=N)c(C(=O)NCC3CCCO3)cc3c(=O)n4ccccc4nc32)cc1 (stereo not drawn) | - | - | 56 | - | - | -

Screening data deposited in PubChem by The Scripps Research Institute Molecular Screening Center.
